In ChEMBL document CHEMBL1152380, “The synthesis and biological evaluation of a novel series of C7 non-basic substituted fluoroquinolones as antibacterial agents” (2009):
Values after ≈ are worked out from the molar mass of the structure shown.

Legend:
Assay type in all cases: functional
Staphylococcus aureus [1] = experiment: Antibacterial activity against Staphylococcus aureus ATCC 25923 by microbroth dilution technique
Outline: (§1)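 MIC, taken as the lowest drug concentration that prevents visible growth, determined by broth microdilution following the National Committee for Clinical and Laboratory Standards method. Strains were reference strains from the American Type Culture Collection or clinical isolates from the hospital culture collection.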

Escherichia coli = experiment: Antibacterial activity against Escherichia coli ATCC 25922 by microbroth dilution technique; outline: as §1
Streptococcus pneumoniae [2] = experiment: Antibacterial activity against multidrug-resistant Streptococcus pneumoniae clinical isolates by microbroth dilution technique
Pseudomonas aeruginosa [3] = experiment: Antibacterial activity against multidrug-resistant Pseudomonas aeruginosa clinical isolates by microbroth dilution technique
Enterococcus faecalis = experiment: Antibacterial activity against Enterococcus faecalis ATCC 29212 by microbroth dilution technique; outline: as §1
[4] = tested on: Staphylococcus epidermidis; experiment: Antibacterial activity against Staphylococcus epidermidis ATCC 12228 by microbroth dilution technique; outline: as §1
Streptococcus pneumoniae [5] = experiment: Antibacterial activity against Streptococcus pneumoniae ATCC 49619 by microbroth dilution technique
Outline: (§2)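 Broth microdilution run to the National Committee for Clinical and Laboratory Standards method. MIC is taken as the lowest drug concentration that prevents visible bacterial growth. Strains were clinical isolates from a hospital culture collection or ATCC reference strains.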

Pseudomonas aeruginosa [6] = experiment: Antibacterial activity against Pseudomonas aeruginosa ATCC 27853 by microbroth dilution technique; outline: as §2
Staphylococcus aureus [7] = experiment: Antibacterial activity against multidrug-resistant Staphylococcus aureus clinical isolates by microbroth dilution technique
[8] = Staphylococcus aureus, ATCC 25923, read-out: MIC
[9] = Escherichia coli, ATCC 25922, read-out: MIC
[10] = Streptococcus pneumoniae, read-out: MIC
[11] = Pseudomonas aeruginosa, read-out: MIC
[12] = Enterococcus faecalis, ATCC 29212, read-out: MIC
[13] = Staphylococcus epidermidis, ATCC 12228, read-out: MIC
[14] = Streptococcus pneumoniae, ATCC 49619, read-out: MIC
[15] = Pseudomonas aeruginosa, ATCC 27853, read-out: MIC

Compound	MIC (Staphylococcus aureus [1]; [8]) [µg/mL]	MIC (Escherichia coli; [9]) [µg/mL]	MIC (Streptococcus pneumoniae [2]; [10]) [µg/mL]	MIC (Pseudomonas aeruginosa [3]; [11]) [µg/mL]	MIC (Enterococcus faecalis; [12]) [µg/mL]	MIC [4, 13] [µg/mL]	MIC (Streptococcus pneumoniae [5]; [14]) [µg/mL]	MIC (Pseudomonas aeruginosa [6]; [15]) [µg/mL]	MIC (Staphylococcus aureus [7]) [µg/mL]	MIC (Staphylococcus aureus [1]) [µg/mL]	MIC (Escherichia coli) [µg/mL]	MIC (Streptococcus pneumoniae [2]) [µg/mL]	MIC (Enterococcus faecalis) [µg/mL]	MIC [4] [µg/mL]	MIC (Streptococcus pneumoniae [5]) [µg/mL]	MIC (Pseudomonas aeruginosa [6]) [µg/mL]	MIC (Pseudomonas aeruginosa [3]) [µg/mL]
O=C(O)c1cn(C2CC2)c2nc(N3CC4CC3CS4(=O)=O)c(F)cc2c1=O (stereo not given)	0.016 (≈ 0.0407 µM)	0.125 (≈ 0.318 µM)	0.031 (≈ 0.0788 µM)	32 (≈ 81.3 µM)	0.063 (≈ 0.16 µM)	0.5 (≈ 1.27 µM)	0.063 (≈ 0.16 µM)	8 (≈ 20.3 µM)	> 32								
O=C(O)c1cn(C2CC2)c2nc(N3CCC[C@H]3Cn3cc(-c4ccccc4)nn3)c(F)cc2c1=O	1 (≈ 2.11 µM)	> 32			4 (≈ 8.43 µM)	> 32		> 32									
O=C(O)c1cn(C2CC2)c2nc(N3CC4CC3CS4)c(F)cc2c1=O (stereo not given)	0.016 (≈ 0.0443 µM)	0.125 (≈ 0.346 µM)	0.031 (≈ 0.0858 µM)	32 (≈ 88.5 µM)	0.125 (≈ 0.346 µM)	0.125 (≈ 0.346 µM)	0.031 (≈ 0.0858 µM)	2 (≈ 5.53 µM)	> 32								
CN[C@H](CC(C)C)C(=O)N[C@H]1C(=O)N[C@@H](CC(N)=O)C(=O)N[C@H]2C(=O)N[C@H]3C(=O)N[C@H](C(=O)N[C@H](C(=O)O)c4cc(O)cc(O)c4-c4cc3ccc4O)[C@H](O)c3ccc(c(Cl)c3)Oc3cc2cc(c3O[C@@H]2O[C@H](CO)[C@@H](O)[C@H](O)[C@H]2O[C@H]2C[C@](C)(N)[C@H](O)[C@H](C)O2)Oc2ccc(cc2Cl)[C@H]1O [VANCOMYCIN]			2 (≈ 1.38 µM)		0.5 (≈ 0.345 µM)		1 (≈ 0.69 µM)										
O=C(O)c1cn(C2CC2)c2nc(N3C[C@@H](O)[C@H](O)C3)c(F)cc2c1=O	4 (≈ 11.5 µM)	4 (≈ 11.5 µM)	2 (≈ 5.73 µM)	32 (≈ 91.6 µM)	2 (≈ 5.73 µM)	> 32	2 (≈ 5.73 µM)	32 (≈ 91.6 µM)	> 32								
O=C(O)c1cn(C2CC2)c2nc(N3CC4CC3C[S+]4[O-])c(F)cc2c1=O (stereo in doubt; 6.26)				32 (≈ 84.8 µM)						1 (≈ 2.65 µM)	0.5 (≈ 1.32 µM)	0.125 (≈ 0.331 µM)	0.25 (≈ 0.662 µM)	1 (≈ 2.65 µM)	0.125 (≈ 0.331 µM)	16 (≈ 42.4 µM)	
O=C(O)c1cn(C2CC2)c2nc(N3CC4CC3C[S+]4[O-])c(F)cc2c1=O (stereo in doubt; 6.28)		1 (≈ 2.65 µM)	0.25 (≈ 0.662 µM)					32 (≈ 84.8 µM)	> 32	4 (≈ 10.6 µM)			1 (≈ 2.65 µM)	4 (≈ 10.6 µM)	0.5 (≈ 1.32 µM)		32 (≈ 84.8 µM)
O=C(O)c1cn(C2CC2)c2nc(N3CCC[C@H]3CO)c(F)cc2c1=O	0.5 (≈ 1.44 µM)	2 (≈ 5.76 µM)	0.5 (≈ 1.44 µM)	32 (≈ 92.1 µM)	0.5 (≈ 1.44 µM)	8 (≈ 23 µM)	0.5 (≈ 1.44 µM)	32 (≈ 92.1 µM)	> 32								
CC(C)(C)OC(=O)N1CC2CC1CN2c1nc2c(cc1F)c(=O)c(C(=O)O)cn2C1CC1 (stereo not given)	0.25 (≈ 0.562 µM)	4 (≈ 9 µM)	0.5 (≈ 1.12 µM)	32 (≈ 72 µM)	0.5 (≈ 1.12 µM)	4 (≈ 9 µM)	2 (≈ 4.5 µM)	32 (≈ 72 µM)	> 32								
COC(=O)[C@@H]1C[C@@H](n2cc(CO)nn2)CN1c1nc2c(cc1F)c(=O)c(C(=O)O)cn2C1CC1	4 (≈ 8.47 µM)	4 (≈ 8.47 µM)	1 (≈ 2.12 µM)	> 32	0.5 (≈ 1.06 µM)	8 (≈ 16.9 µM)	1 (≈ 2.12 µM)	32 (≈ 67.7 µM)	> 32								
O=C(O)c1cn(C2CC2)c2nc(N3CCC[C@H]3Cn3cc(CO)nn3)c(F)cc2c1=O	32 (≈ 74.7 µM)	32 (≈ 74.7 µM)	4 (≈ 9.34 µM)	32 (≈ 74.7 µM)	4 (≈ 9.34 µM)	32 (≈ 74.7 µM)	8 (≈ 18.7 µM)	32 (≈ 74.7 µM)	> 32								
C[C@H](O)[C@@H]1C[C@@H](O)CN1c1nc2c(cc1F)c(=O)c(C(=O)O)cn2C1CC1	16 (≈ 42.4 µM)	8 (≈ 21.2 µM)	2 (≈ 5.3 µM)	32 (≈ 84.8 µM)	4 (≈ 10.6 µM)	32 (≈ 84.8 µM)	1 (≈ 2.65 µM)	32 (≈ 84.8 µM)	> 32								
COC(=O)[C@@H]1C[C@@H](O)CN1c1nc2c(cc1F)c(=O)c(C(=O)O)cn2C1CC1	2 (≈ 5.11 µM)	8 (≈ 20.4 µM)	0.5 (≈ 1.28 µM)	32 (≈ 81.8 µM)	1 (≈ 2.56 µM)	16 (≈ 40.9 µM)	0.5 (≈ 1.28 µM)	32 (≈ 81.8 µM)	> 32								
C[C@@H](O)[C@@H]1C[C@@H](O)CN1c1nc2c(cc1F)c(=O)c(C(=O)O)cn2C1CC1	32 (≈ 84.8 µM)	16 (≈ 42.4 µM)	8 (≈ 21.2 µM)	32 (≈ 84.8 µM)	2 (≈ 5.3 µM)	> 32	2 (≈ 5.3 µM)	32 (≈ 84.8 µM)	> 32								
O=C(O)c1cn(C2CC2)c2cc(N3CCNCC3)c(F)cc2c1=O [CIPROFLOXACIN]					0.5 (≈ 1.51 µM)	0.5 (≈ 1.51 µM)											
O=C(O)c1cn(C2CC2)c2nc(N3C[C@H](O)C[C@H]3CO)c(F)cc2c1=O	16 (≈ 44 µM)	32 (≈ 88.1 µM)	8 (≈ 22 µM)	32 (≈ 88.1 µM)	4 (≈ 11 µM)	> 32	8 (≈ 22 µM)	32 (≈ 88.1 µM)	> 32								
COC(=O)[C@@H]1C[C@@H](n2cc(Cc3ccccc3)nn2)CN1c1nc2c(cc1F)c(=O)c(C(=O)O)cn2C1CC1	> 32	32 (≈ 60.1 µM)	8 (≈ 15 µM)	32 (≈ 60.1 µM)	16 (≈ 30 µM)	> 32	4 (≈ 7.51 µM)	32 (≈ 60.1 µM)	> 32								
